Source: PubChem
Most compounds without a hit are left out; they make up all but 3.5% or so of the library.
PGC1a acetyl inh: inhibitors of PGC1a acetylation signal, primary screen, cell-based, U2OS, AlphaScreen, inhibitor mode. AlphaScreen anti-acetyl-lysine; with virally co-expressed GCN5 acetyltransferase. hit rate 0.17% among 350,000. AID 651687, 2012. inhibition, % at 15.6 µM;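 active = every replicate shows inhibition of at least 40%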;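 note: 0% = neutral control wells and 100% = positive control wells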
Ecoli rRNA inh: reduced GFP signal of wild-type E. coli, primary screen, bacterial rRNA inhibitor project, GFP/RFP fluorescence, OD600, single point; GFP signal change (wild-type ribosome), % (no concentration beside the values); hit rate 1.6% among 350,000; E. coli WT GFP vs humanized-ribosome RFP mutants, 24 h; active compounds read low; DMSO median 0, no signal -100;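 active = significant combined selectivity score with lowered wild-type GFP, culture density cut under 30%, mutant RFP and density less affected; inactive = any of these conditions unmet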
ERAP1 HTS inh: human ERAP1 aminopeptidase inhibitors, primary screen, biochemical, single point, plate reader; recombinant ERAP1, Leu-AMC fluorescence, 60 min; inhibition, % at 10.7 µM; hit rate 0.15% among 340,000; AID 652197, 2013;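 active = mean replicate inhibition of at least 30%, or all replicates individually reaching that 30% level; inactive = mean below 30% and not every replicate reaching it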;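 note: 0% = neutral control wells and 100% = L-leucinethiol positive control wells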
FGF22 binding: binders of human FGF22 protein, primary screen, FGF22 synaptogenesis inhibitor project, biophysical, thermal shift, single point | Fibroblast growth factor 22 (Homo sapiens), Q9HCT0 | recombinant FGF22 thermal shift, SYPRO orange fluorescence; percent of sucrose octasulfate shift, DMSO zero | activity (Tm shift, normalised), % at 9.99 µM | hit rate 1.5% among 340,000 | AID 651658, 2012;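 active = mean Tm shift, scaled 0 neutral to 100 positive control, at about 1.3% or above, every replicate too, limit read from the data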
Target sequence (Q9HCT0 whole entry, looked up): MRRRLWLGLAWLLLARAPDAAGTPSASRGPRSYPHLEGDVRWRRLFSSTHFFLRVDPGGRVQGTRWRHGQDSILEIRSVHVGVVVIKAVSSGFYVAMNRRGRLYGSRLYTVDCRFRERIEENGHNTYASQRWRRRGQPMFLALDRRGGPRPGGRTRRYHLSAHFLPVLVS
Cneo AK release: Cryptococcus neoformans cell lysis inducers, primary screen, AK release luminescence, single concentration; AID 651654, 2012; C. neoformans lysis, adenylate kinase release luminescence, 4 h; normalised: neutral wells 0, clomiphene wells 100; lysis activity, % at 15 µM; hit rate 0.2% among 360,000;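 active = mean lysis activity across replicates of at least 80%, whatever share of replicates individually reach that level; inactive = mean lysis activity below 80%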
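Schedule: static 4 h at 37 °C with compound, 1 h detection; system: C. neoformans cells; benchmarks: Clomiphene as positive control; buffer or medium: fresh YPD medium; measure: luminescence rise reflecting yeast cell lysis; measured by: luminescent adenylate kinase detection reagent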
Env fusion inh: inhibitors of HIV-1 Env-driven cell-cell fusion, primary screen, HeLa-JRFL effector, CEM21 target cells, luciferase. AID 651610, 2012. inhibition, % at 12.3 µM. hit rate 1.1% among 360,000;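 active = mean replicate inhibition score of at least 50 and every replicate individually at or above 50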;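 note: 0% = plate neutral controls and 100% = maraviroc near 300 nM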
* hit, by the source's call; ? = inconclusive; . = not tested or not shown; [ ] = dose if it differs, or a comment.

SMILES	PGC1a acetyl inh	Ecoli rRNA inh	ERAP1 HTS inh	FGF22 binding	Cneo AK release	Env fusion inh
COc1cc(/C=C/C(=O)Nc2nnc(CC(C)(C)C)s2)cc(OC)c1OC	-6	-2	-1	0	6	-12
CCOc1ccc2nc(NC(=O)C34CC5CC(CC(NC(C)=O)(C5)C3)C4)sc2c1	.	-33*	-2	0	-4	-27
N#Cc1ccc(-c2ccc([C@H]3[C@H](CO)N4C(=O)CN(C(=O)C5CC5)C[C@@H]34)cc2)cc1	-5	-1	38*	.	.	.
CN(C)CC#Cc1ccc([C@H]2[C@@H](CO)N3CCCCN(S(=O)(=O)c4ccccc4)C[C@@H]23)cc1	-16	-2	-1	0	-2	.
COc1ccccc1C(=O)NC(=O)CSc1nnc(N)s1	0	1	9	0	0	.
O=C(COC(=O)c1ccccc1O)NNC(=O)c1ccc(Br)cc1	.	4	1	0	1	-90
Cc1ccc(/C=N/NC(=O)CNC(=O)c2ccc(C)c([N+](=O)[O-])c2)o1	.	16	-4	0	.	6
CCN(Cc1cc(OC)c(OC)c(OC)c1)S(=O)(=O)c1ccccc1Br	.	-32	.	0	.	12
O=C(Cc1ccc(NC(=O)C2CCCN(C(=O)CCc3ccccc3)C2)cc1)Nc1cccc(C(=O)N2CCCCC2)c1 (stereo unspecified)	.	-5	.	0	-1	14
CCCCN1C(=O)C(=O)N(CC(=O)NC2CCCc3ccccc32)C1=O (stereo unspecified)	.	-8	-3	44*	.	10
CCOC(=O)[C@@H](C)N(Cc1ccc(OC)cc1)S(=O)(=O)N(Cc1ccccc1)[C@H](C(=O)OC)C(C)C	8	5	-3	0	5	92*
Cc1nc(Sc2cccn2C)c(C(F)(F)F)c(=O)[nH]1	-1	2	4	.	.	-93
Cc1ccc(NS(=O)(=O)c2c(F)cc(F)c(Cl)c2F)cc1S(=O)(=O)N1CCOCC1	.	5	4	44*	.	8
COc1ccc(OCCn2cc(/C=N/NC(=O)c3ccncc3)c3ccccc32)cc1	.	-20*	-1	0	.	13
COc1ccccc1NS(=O)(=O)c1cccc(-n2c(O)c(C=Nc3ccccc3C(=O)O)c3ccccc3c2=O)c1	-16	-25*	-4	.	-1	29
CCSc1nnc(-c2ccc(S(=O)(=O)NCc3cccs3)cc2)o1	-1	-16	-8	0	-1	.
COC(=O)[C@]12C[C@H](CC(=O)NCc3ccc(OC)c(OC)c3)C(=O)N(Cc3ccccc3)C1=C[C@H](C(C)(C)C)O[C@@H]2C	.	4	4	0	.	88*
COc1cccc(N(C(=O)CCl)C(C(=O)NCCc2ccccc2)c2cccs2)c1 (stereo unspecified)	?	.	.	.	0	65*
CCSc1nnnn1-c1ccccc1	.	4	2	.	1	.
COc1ccc(C2c3[nH]c4ccccc4c3CCN2C(=O)c2cn3ccccc3n2)c(F)c1 (stereo unspecified)	-9	-4	0	42	2	-19
COc1cccc(S(=O)(=O)N[C@H]2CC[C@H](CC(=O)NCc3ccncc3)O[C@@H]2CO)c1	-4	4	1	0	28	66*[16.7 µM]
O=S(=O)(c1ccc(Cl)cc1)N1CCCN(c2nc3ccc(Cl)cc3s2)CC1	6	13	.	0	.	91*
NC(=S)N=Nc1c(O)[nH]c2ccc(F)cc12	.	13	-1	0	.	.
Cc1ccc(S(=O)(=O)Nc2ccc3c(c2)CC(=O)N([C@H](C)CO)C[C@H](C)[C@H](CN(C)S(=O)(=O)c2ccc(F)cc2)O3)cc1	-2	0	.	0	-2	110*[16.7 µM]
COC(=O)[C@]12C[C@H](CC(=O)NCc3ccc(OC)c(OC)c3)C(=O)N(CCC3=CCCCC3)C1=C[C@H](C(C)(C)C)O[C@@H]2C	.	3	-2	0	.	82*
O=C(Cc1cccnc1)N1CC2(C1)[C@H](c1ccccc1)[C@H](CO)N2C(=O)C1CCOCC1	2	3	1	0	.	.
